Experimental data taken from ChEMBL document CHEMBL1126794, “2-(Quinuclidin-3-yl)pyrido[4,3-b]indol-1-ones and isoquinolin-1-ones. Potent conformationally restricted 5-HT3 receptor antagonists” (J Med Chem, 1993).
pKi: −log10 of the molar value.

Legend:
[1] = biological target: T1, Serotonin 3 (5-HT3) receptor (Rattus norvegicus, UniProt P35563+Q9JJ16); assay: Binding affinity against 5-hydroxytryptamine 3 (5-HT3) receptor in rat brain cortical membranes using radioligand [3H]quipazine; type: cell membranes
T1 sequence (P35563 whole entry): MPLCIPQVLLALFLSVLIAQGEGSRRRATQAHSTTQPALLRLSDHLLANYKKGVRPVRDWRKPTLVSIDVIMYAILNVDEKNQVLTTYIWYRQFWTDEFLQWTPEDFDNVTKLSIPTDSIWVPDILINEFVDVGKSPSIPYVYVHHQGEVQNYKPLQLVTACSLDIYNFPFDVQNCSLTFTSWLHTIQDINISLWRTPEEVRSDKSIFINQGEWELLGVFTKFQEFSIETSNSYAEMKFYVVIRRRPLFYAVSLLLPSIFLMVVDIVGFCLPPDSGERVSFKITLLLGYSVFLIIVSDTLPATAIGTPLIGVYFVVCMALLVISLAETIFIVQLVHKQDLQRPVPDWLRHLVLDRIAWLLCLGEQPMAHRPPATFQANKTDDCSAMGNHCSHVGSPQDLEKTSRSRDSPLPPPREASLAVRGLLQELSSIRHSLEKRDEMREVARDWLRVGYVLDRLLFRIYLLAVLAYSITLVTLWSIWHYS
T1 sequence (Q9JJ16 whole entry): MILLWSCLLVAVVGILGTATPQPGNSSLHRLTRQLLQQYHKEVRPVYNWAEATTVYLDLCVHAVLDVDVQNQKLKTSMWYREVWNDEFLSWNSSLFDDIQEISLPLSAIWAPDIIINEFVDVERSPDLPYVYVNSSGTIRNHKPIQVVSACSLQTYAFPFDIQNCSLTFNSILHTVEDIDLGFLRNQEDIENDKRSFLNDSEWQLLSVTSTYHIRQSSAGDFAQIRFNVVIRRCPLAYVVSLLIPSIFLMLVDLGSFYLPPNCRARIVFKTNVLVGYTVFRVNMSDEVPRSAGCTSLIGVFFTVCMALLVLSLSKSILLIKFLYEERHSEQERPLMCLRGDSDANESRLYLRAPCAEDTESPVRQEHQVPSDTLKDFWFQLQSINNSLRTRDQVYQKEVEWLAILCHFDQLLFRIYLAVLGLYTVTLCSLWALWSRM
In short: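 Rat cerebral cortex membranes, washed in 50 mM Tris pH 7.4, incubated 45 min at 25 °C in Tris-Krebs buffer pH 7.4 with 0.3–0.7 nM [3H]quipazine plus 0.1 μM paroxetine. Ten test concentrations from 1e-12 to 1e-4 M. Nonspecific binding defined with 1.0 μM racemic zacopride. Filtration, scintillation counting, IC50 by iterative fit, Ki by Cheng-Prusoff. Means of ≥3 determinations, or of two.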

Rattus norvegicus [2] = assay: Potency to inhibit bradycardiac effect measured by Von Bezold-Jarisch assay in 8 anesthetized rats; type: functional; details: read-out: ID50 (the source's name)
In short: (§1)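 Male Sprague-Dawley rats, 250–380 g, under urethane (1.5 g/kg ip), with cannulated trachea and femoral veins; heart rate recorded by ECG. Lowest consistent bradycardic dose of 2-methyl-5-HT titrated iv, then given every 12 min. Increasing iv doses given 5 min before each challenge, with saline vehicle group.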

Rattus norvegicus [3] = assay: Potency to inhibit bradycardiac effect measured by Von Bezold-Jarisch assay in 9 anesthetized rats; type: functional; details: Rattus norvegicus; read-out: ID50 (the source's name); in short: as §1
Mustela putorius furo [4] = assay: Inhibition of emesis induced by peroral administration of cisplatin in 5 ferrets at 0.3 mg/kg (p<0.01); type: functional; details: route oral
Canis familiaris [5] = assay: Inhibition of emesis induced by peroral administration of cisplatin in 6 dogs at 0.1 mg/kg; type: functional, Canis lupus familiaris; details: route oral
In short: (§2)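 Single oral pretreatment in dogs (n = 6) by liquid gelatin capsule, 30 min before iv cisplatin at 3 mg/kg. Number of emetic episodes monitored continuously for 5 h after cisplatin. Significance versus control by Dunnett's t test.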

Canis familiaris [6] = assay: Inhibition of emesis induced by peroral administration of cisplatin in 6 dogs at 1.0 mg/kg (p<0.01); type: functional, Canis lupus familiaris; details: route oral; in short: as §2
Canis familiaris [7] = assay: Inhibition of emesis induced by intravenous administration of cisplatin in 6 dogs at 0.03 mg/kg; type: functional, Canis lupus familiaris
In short: (§3)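 Dogs, n = 6 per group, given one iv dose of test compound as an aqueous solution through a jugular vein cannula 30 min before iv cisplatin (3 mg/kg). Emetic episodes counted by continuous observation for 5 h after cisplatin. Results given as mean ± value versus control, with significance by Dunnett's t test.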

Canis familiaris [8] = assay: Inhibition of emesis induced by intravenous administration of cisplatin in 6 dogs at 0.1 mg/kg (p<0.01); type: functional, Canis lupus familiaris; in short: as §3
Canis familiaris [9] = assay: Inhibition of emesis induced by intravenous administration of cisplatin in 6 dogs at 1 mg/kg (p<0.01); type: functional, Canis lupus familiaris; in short: as §3
Canis familiaris [10] = assay: Inhibition of emesis induced by intravenous administration of cisplatin in 6 dogs at 0.3 mg/kg (p<0.01); type: functional, Canis lupus familiaris; in short: as §3
Mustela putorius furo [11] = assay: Inhibition of emesis induced by peroral administration of cisplatin in 5 ferrets at 0.1 mg/kg (p<0.01); type: functional; details: route oral
Canis familiaris [12] = assay: Inhibition of emesis induced by peroral administration of cisplatin in 6 dogs at 0.01 mg/kg; type: functional, Canis lupus familiaris; details: route oral; in short: as §2
Canis familiaris [13] = assay: Inhibition of emesis induced by intravenous administration of cisplatin in 6 dogs at 0.01 mg/kg; type: functional, Canis lupus familiaris; in short: as §3
Canis familiaris [14] = assay: Inhibition of emesis induced by peroral administration of cisplatin in 6 dogs at 0.03 mg/kg; type: functional, Canis lupus familiaris; details: route oral; in short: as §2
Mustela putorius furo [15] = assay: Inhibition of emesis induced by peroral administration of cisplatin in 5 ferrets at 0.03 mg/kg; type: functional; details: route oral
Canis familiaris [16] = assay: Inhibition of emesis induced by peroral administration of cisplatin in 6 dogs at 0.3 mg/kg (p<0.01); type: functional, Canis lupus familiaris; details: route oral; in short: as §2
Mustela putorius furo [17] = assay: Inhibition of emesis induced by peroral administration of cisplatin in 6 ferrets at 0.003 mg/kg (p<0.05); type: functional; details: route oral
Mustela putorius furo [18] = assay: Inhibition of emesis induced by intravenous administration of cisplatin in 5 ferrets at 0.003 mg/kg; type: functional
Canis familiaris [19] = assay: Inhibition of emesis induced by peroral administration of cisplatin in 6 dogs at 0.001 mg/kg; type: functional, Canis lupus familiaris; details: route oral
Canis familiaris [20] = assay: Inhibition of emesis induced by intravenous administration of cisplatin in 6 dogs at 0.003 mg/kg (p<0.01); type: functional, Canis lupus familiaris
Canis familiaris [21] = assay: Inhibition of emesis induced by peroral administration of cisplatin in 6 dogs at 0.1 mg/kg (p<0.01); type: functional, Canis lupus familiaris; details: route oral
Canis familiaris [22] = assay: Inhibition of emesis induced by peroral administration of cisplatin in 6 dogs at 0.01 mg/kg (p<0.01); type: functional, Canis lupus familiaris; details: route oral
Mustela putorius furo [23] = assay: Inhibition of emesis induced by peroral administration of cisplatin in 6 ferrets at 0.001 mg/kg; type: functional; details: route oral
Mustela putorius furo [24] = assay: Inhibition of emesis induced by intravenous administration of cisplatin in 9 ferrets at 0.001 mg/kg; type: functional
Canis familiaris [25] = assay: Inhibition of emesis induced by intravenous administration of cisplatin in 6 dogs at 0.03 mg/kg (p<0.01); type: functional, Canis lupus familiaris
Mustela putorius furo [26] = assay: Inhibition of emesis induced by intravenous administration of cisplatin in 5 ferrets at 0.03 mg/kg (p<0.005); type: functional
Mustela putorius furo [27] = assay: Inhibition of emesis induced by intravenous administration of cisplatin in 6 ferrets at 0.1 mg/kg (p<0.005); type: functional
Canis familiaris [28] = assay: Inhibition of emesis induced by intravenous administration of cisplatin in 6 dogs at 0.001 mg/kg (p<0.05); type: functional, Canis lupus familiaris
Canis familiaris [29] = assay: Inhibition of emesis induced by peroral administration of cisplatin in 6 dogs at 0.003 mg/kg; type: functional, Canis lupus familiaris; details: route oral
Mustela putorius furo [30] = assay: Inhibition of emesis induced by intravenous administration of cisplatin in 6 ferrets at 0.01 mg/kg (p<0.005); type: functional
Mustela putorius furo [31] = assay: Inhibition of emesis induced by peroral administration of cisplatin in 5 ferrets at 0.03 mg/kg (p<0.005); type: functional; details: route oral
Canis familiaris [32] = assay: Inhibition of emesis induced by peroral administration of cisplatin in 6 dogs at 0.03 mg/kg (p<0.01); type: functional, Canis lupus familiaris; details: route oral
Mustela putorius furo [33] = assay: Inhibition of emesis induced by peroral administration of cisplatin in 5 ferrets at 0.1 mg/kg (p<0.005); type: functional; details: route oral
Mustela putorius furo [34] = assay: Inhibition of emesis induced by peroral administration of cisplatin in 6 ferrets at 0.01 mg/kg (p<0.005); type: functional; details: route oral

Q: With `Cc1cccc2c1CCN([C@@H]1CN3CCC1CC3)C2=O.Cl` as the compound, how does the pKi [1] read?
A: 9.50

Q: And the ED50 (Rattus norvegicus [2])?
A: 0.13 µg/kg

Q: With `COc1cc(N)c(Cl)cc1C(=O)N[C@H]1CN2CCC1CC2` [(R)ZACOPRIDE] as the compound, how does the pKi [1] read?
A: 8.50

Q: How did the pKi [1] turn out when `COc1ccc2c3c(cn(C4CN5CCC4CC5)c(=O)c13)CCC2` (stereo not given) was run?
A: 6.80

Q: `COc1cccc(C(=O)N[C@@H]2CN3CCC2CC3)c1C` was tested. Which pKi [1] did it give?
A: 6.40

Q: How did the pKi [1] turn out when `COc1cccc2c1CCN(C1CC3CCC(C1)N3C)C2=O` (stereo not given) was run?
A: 8.00

Q: `COc1cccc2c1CCN(C1CN3CCC1CC3)C2=O` (stereo not given) was tested. Which pKi [1] did it give?
A: 9.70

Q: What does the source list for `Cc1nccn1CC1CCc2c(c3ccccc3n2C)C1=O` (stereo not given) [ONDANSETRON]?
A: ED50 (Rattus norvegicus [3]): 2.6 µg/kg; No. of emetic episodes (Mustela putorius furo [4]): 4.2; No. of emetic episodes (Canis familiaris [5]): 10.5; No. of emetic episodes (Canis familiaris [6]): 2; No. of emetic episodes (Canis familiaris [7]): 8.33; No. of emetic episodes (Canis familiaris [8]): 4.83; No. of emetic episodes (Canis familiaris [9]): 1.17; No. of emetic episodes (Canis familiaris [10]): 1; No. of emetic episodes (Mustela putorius furo [11]): 2.2; No. of emetic episodes (Canis familiaris [12]): 12.67; No. of emetic episodes (Canis familiaris [13]): 13.33; No. of emetic episodes (Canis familiaris [14]): 18.33; No. of emetic episodes (Mustela putorius furo [15]): 11.2; No. of emetic episodes (Canis familiaris [16]): 3.17

Q: `O=C1c2cccc3c2[C@@H](CCC3)CN1[C@H]1CN2CCC1CC2` was tested. Which pKi [1] did it give?
A: 8.40

Q: How did the pKi [1] turn out when `O=c1c2ccccc2ccn1C1CN2CCC1CC2` (stereo not given) was run?
A: 8.00

Q: Which results are given for `Cl.O=C1c2cccc3c2[C@H](CCC3)CN1[C@@H]1CN2CCC1CC2` [PALONOSETRON HYDROCHLORIDE]?
A: No. of emetic episodes (Mustela putorius furo [17]): 7.17; pKi [1]: 10.40; No. of emetic episodes (Mustela putorius furo [18]): 0.6; No. of emetic episodes (Canis familiaris [19]): 12.83; No. of emetic episodes (Canis familiaris [20]): 4.33; No. of emetic episodes (Canis familiaris [21]): 0; No. of emetic episodes (Canis familiaris [22]): 4; No. of emetic episodes (Mustela putorius furo [23]): 15.17; No. of emetic episodes (Mustela putorius furo [24]): 9.67; No. of emetic episodes (Canis familiaris [25]): 1.33; No. of emetic episodes (Mustela putorius furo [26]): 0; No. of emetic episodes (Mustela putorius furo [27]): 0.17; No. of emetic episodes (Canis familiaris [28]): 7.17; No. of emetic episodes (Canis familiaris [29]): 16.17; No. of emetic episodes (Mustela putorius furo [30]): 0; No. of emetic episodes (Mustela putorius furo [31]): 1.8; No. of emetic episodes (Canis familiaris [32]): 2.67; No. of emetic episodes (Mustela putorius furo [33]): 0.8; ED50 (Rattus norvegicus [2]): 0.02 µg/kg; No. of emetic episodes (Mustela putorius furo [34]): 2.17

Q: `Cn1cc(C(=O)N[C@@H]2CN3CCC2CC3)c2ccccc21` was tested. Which pKi [1] did it give?
A: 9.40

Q: How did the ED50 (Rattus norvegicus [2]) turn out when `Cn1c2ccccc2c2c(=O)n([C@@H]3CN4CCC3CC4)ccc21` was run?
A: 0.13 µg/kg
